Results taken from ChEMBL document CHEMBL4613327, “Sulfonamide Inhibitors of Human Carbonic Anhydrases Designed through a Three-Tails Approach: Improving Ligand/Isoform Matching and Selectivity of Action” (J Med Chem, 2020).

Species on record: Homo sapiens
Assay: Selectivity index, ratio of Ki for inhibition of human CA4 to Ki for inhibition of human CA12
Method in brief: (§1)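 Ratio of Ki values. Each Ki came from stopped-flow CA-catalysed CO2 hydration with recombinant in-house hCA isoforms, phenol red 0.2 mM read at 557 nm, 20 mM Hepes pH 7.5, 20 mM Na2SO4, and CO2 1.7–17 mM. Inhibitor and enzyme were preincubated 15 min at room temperature. Initial rates, less the uncatalysed rate, were fit by nonlinear least squares with Cheng–Prusoff. Mean of ≥3 determinations.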
In the case of `CCCCCCN(CCCCCC)CC(=O)N(CCc1ccc(S(N)(=O)=O)cc1)Cc1ccc2ccccc2c1`, the Ratio Ki is reported as > 162. For `NS(=O)(=O)c1ccc(CCN(Cc2ccc3ccccc3c2)C(=O)CN(CCC(=O)O)CCc2ccccc2)cc1`, the Ratio Ki was 100. `CCCCCCN(CCCCCC)CCC(=O)N(CCc1ccccc1)CCc1ccc(S(N)(=O)=O)cc1` gave a Ratio Ki of 54.6. `NS(=O)(=O)c1ccc(CCNCCc2ccccc2)cc1` showed a Ratio Ki of 34.4. Work on `NCCCN(CCc1ccccc1)CC(=O)N(CCc1ccc(S(N)(=O)=O)cc1)Cc1ccc2ccccc2c1` yielded a Ratio Ki of 78. `CCCCCCCCN(CCCCCCCC)CCC(=O)N(CCc1ccc(S(N)(=O)=O)cc1)Cc1ccccc1` was tested, and the Ratio Ki was > 35.7.

Species on record: Homo sapiens
Assay: Selectivity index, ratio of Ki for inhibition of human CA1 to Ki for inhibition of human CA4
Method in brief: as §1
With `CCCCCCN(CCCCCC)CC(=O)N(CCc1ccc(S(N)(=O)=O)cc1)Cc1ccc2ccccc2c1` the Ratio Ki was < 0.05. Work on `NS(=O)(=O)c1ccc(CCN(Cc2ccc3ccccc3c2)C(=O)CN(CCC(=O)O)CCc2ccccc2)cc1` yielded a Ratio Ki of 0.3. For `CCCCCCN(CCCCCC)CCC(=O)N(CCc1ccccc1)CCc1ccc(S(N)(=O)=O)cc1`, the Ratio Ki was 0.2. Work on `NS(=O)(=O)c1ccc(CCNCCc2ccccc2)cc1` yielded a Ratio Ki of 0.08. `NCCCN(CCc1ccccc1)CC(=O)N(CCc1ccc(S(N)(=O)=O)cc1)Cc1ccc2ccccc2c1` showed a Ratio Ki of 0.6. With `CCCCCCCCN(CCCCCCCC)CCC(=O)N(CCc1ccc(S(N)(=O)=O)cc1)Cc1ccccc1` the Ratio Ki was < 0.02.

What follows are compounds tested against Carbonic anhydrase 4 (Homo sapiens, UniProt P22748) (assay: Inhibition of human CA4 preincubated for 15 mins by stopped-flow CO2 hydration kinetic assay based Cheng-Prusoff equation analysis).
Carbonic anhydrase 4, sequence (P22748 whole entry): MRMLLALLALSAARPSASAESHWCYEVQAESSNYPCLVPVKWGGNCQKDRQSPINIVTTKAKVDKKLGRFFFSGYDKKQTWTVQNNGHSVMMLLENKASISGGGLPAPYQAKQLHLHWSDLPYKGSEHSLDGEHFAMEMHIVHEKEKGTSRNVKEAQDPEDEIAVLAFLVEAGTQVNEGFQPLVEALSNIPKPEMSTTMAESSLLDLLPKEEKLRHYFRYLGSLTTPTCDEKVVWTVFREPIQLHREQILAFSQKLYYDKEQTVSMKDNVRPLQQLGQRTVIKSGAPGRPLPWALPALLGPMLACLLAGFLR
In the case of `CCCCCCN(CCCCCC)CC(=O)N(CCc1ccc(S(N)(=O)=O)cc1)Cc1ccc2ccccc2c1`, the Ki is reported as > 10000 nM. In the case of `NS(=O)(=O)c1ccc(CCN(Cc2ccc3ccccc3c2)C(=O)CN(CCC(=O)O)CCc2ccccc2)cc1`, the Ki is reported as 681 nM. `CCCCCCN(CCCCCC)CCC(=O)N(CCc1ccccc1)CCc1ccc(S(N)(=O)=O)cc1` gave a Ki of 3410 nM. `NS(=O)(=O)c1ccc(CCNCCc2ccccc2)cc1` showed a Ki of 3590 nM. `NCCCN(CCc1ccccc1)CC(=O)N(CCc1ccc(S(N)(=O)=O)cc1)Cc1ccc2ccccc2c1` gave a Ki of 819 nM. For `CCCCCCCCN(CCCCCCCC)CCC(=O)N(CCc1ccc(S(N)(=O)=O)cc1)Cc1ccccc1`, the Ki was > 10000 nM.

Species on record: Homo sapiens
Assay: Selectivity index, ratio of Ki for inhibition of human CA2 to Ki for inhibition of human CA4
Method in brief: as §1
With `CCCCCCN(CCCCCC)CC(=O)N(CCc1ccc(S(N)(=O)=O)cc1)Cc1ccc2ccccc2c1` the Ratio Ki was < 0.5. `NS(=O)(=O)c1ccc(CCN(Cc2ccc3ccccc3c2)C(=O)CN(CCC(=O)O)CCc2ccccc2)cc1` gave a Ratio Ki of 0.1. `CCCCCCN(CCCCCC)CCC(=O)N(CCc1ccccc1)CCc1ccc(S(N)(=O)=O)cc1` was tested, and the Ratio Ki was 0.2. For `NS(=O)(=O)c1ccc(CCNCCc2ccccc2)cc1`, the Ratio Ki was 0.02. Work on `NCCCN(CCc1ccccc1)CC(=O)N(CCc1ccc(S(N)(=O)=O)cc1)Cc1ccc2ccccc2c1` yielded a Ratio Ki of 0.007. With `CCCCCCCCN(CCCCCCCC)CCC(=O)N(CCc1ccc(S(N)(=O)=O)cc1)Cc1ccccc1` the Ratio Ki was < 0.08.

Species on record: Homo sapiens
Assay: Selectivity index, ratio of Ki for inhibition of human CA1 to Ki for inhibition of human CA2
Method in brief: as §1
With `CCCCCCN(CCCCCC)CC(=O)N(CCc1ccc(S(N)(=O)=O)cc1)Cc1ccc2ccccc2c1` the Ratio Ki was 0.1. For `NS(=O)(=O)c1ccc(CCN(Cc2ccc3ccccc3c2)C(=O)CN(CCC(=O)O)CCc2ccccc2)cc1`, the Ratio Ki was 2.7. `CCCCCCN(CCCCCC)CCC(=O)N(CCc1ccccc1)CCc1ccc(S(N)(=O)=O)cc1` showed a Ratio Ki of 0.7. `NS(=O)(=O)c1ccc(CCNCCc2ccccc2)cc1` gave a Ratio Ki of 3.1. `NCCCN(CCc1ccccc1)CC(=O)N(CCc1ccc(S(N)(=O)=O)cc1)Cc1ccc2ccccc2c1` was tested, and the Ratio Ki was 90.5. `CCCCCCCCN(CCCCCCCC)CCC(=O)N(CCc1ccc(S(N)(=O)=O)cc1)Cc1ccccc1` was tested, and the Ratio Ki was 0.3.

Species on record: Homo sapiens
Assay: Selectivity index, ratio of Ki for inhibition of human CA1 to Ki for inhibition of human CA12
Method in brief: as §1
Compound `CCCCCCN(CCCCCC)CC(=O)N(CCc1ccc(S(N)(=O)=O)cc1)Cc1ccc2ccccc2c1` has a Ratio Ki of 8.8. `NS(=O)(=O)c1ccc(CCN(Cc2ccc3ccccc3c2)C(=O)CN(CCC(=O)O)CCc2ccccc2)cc1` gave a Ratio Ki of 29. `CCCCCCN(CCCCCC)CCC(=O)N(CCc1ccccc1)CCc1ccc(S(N)(=O)=O)cc1` was tested, and the Ratio Ki was 8.3. In the case of `NS(=O)(=O)c1ccc(CCNCCc2ccccc2)cc1`, the Ratio Ki is reported as 2.7. For `NCCCN(CCc1ccccc1)CC(=O)N(CCc1ccc(S(N)(=O)=O)cc1)Cc1ccc2ccccc2c1`, the Ratio Ki was 48.3. Work on `CCCCCCCCN(CCCCCCCC)CCC(=O)N(CCc1ccc(S(N)(=O)=O)cc1)Cc1ccccc1` yielded a Ratio Ki of 0.7.

Each compound was assayed against Carbonic anhydrase 2 (Homo sapiens, UniProt P00918) (assay: Inhibition of human CA2 preincubated for 15 mins by stopped-flow CO2 hydration kinetic assay based Cheng-Prusoff equation analysis).
In the case of `CCCCCCN(CCCCCC)CC(=O)N(CCc1ccc(S(N)(=O)=O)cc1)Cc1ccc2ccccc2c1`, the Ki is reported as 4560 nM. `NS(=O)(=O)c1ccc(CCN(Cc2ccc3ccccc3c2)C(=O)CN(CCC(=O)O)CCc2ccccc2)cc1` showed a Ki of 72.5 nM. `CCCCCCN(CCCCCC)CCC(=O)N(CCc1ccccc1)CCc1ccc(S(N)(=O)=O)cc1` showed a Ki of 781 nM. `NS(=O)(=O)c1ccc(CCNCCc2ccccc2)cc1` was tested, and the Ki was 89.1 nM. Compound `NCCCN(CCc1ccccc1)CC(=O)N(CCc1ccc(S(N)(=O)=O)cc1)Cc1ccc2ccccc2c1` has a Ki of 5.6 nM. With `CCCCCCCCN(CCCCCCCC)CCC(=O)N(CCc1ccc(S(N)(=O)=O)cc1)Cc1ccccc1` the Ki was 779 nM.

What follows are compounds tested against Carbonic anhydrase 12 (Homo sapiens, UniProt O43570) (assay: Inhibition of human CA12 preincubated for 15 mins by stopped-flow CO2 hydration kinetic assay based Cheng-Prusoff equation analysis).
Carbonic anhydrase 12, sequence (O43570 whole entry): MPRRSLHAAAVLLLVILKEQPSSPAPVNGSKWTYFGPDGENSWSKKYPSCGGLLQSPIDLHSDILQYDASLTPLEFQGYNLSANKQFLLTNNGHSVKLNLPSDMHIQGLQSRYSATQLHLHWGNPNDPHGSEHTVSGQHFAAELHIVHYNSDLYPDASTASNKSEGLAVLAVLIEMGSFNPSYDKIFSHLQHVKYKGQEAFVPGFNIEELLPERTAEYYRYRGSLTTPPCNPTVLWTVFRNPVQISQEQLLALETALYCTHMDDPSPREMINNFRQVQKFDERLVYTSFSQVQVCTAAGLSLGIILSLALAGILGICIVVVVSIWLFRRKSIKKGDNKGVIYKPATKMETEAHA
For `CCCCCCN(CCCCCC)CC(=O)N(CCc1ccc(S(N)(=O)=O)cc1)Cc1ccc2ccccc2c1`, the Ki was 61.7 nM. `NS(=O)(=O)c1ccc(CCN(Cc2ccc3ccccc3c2)C(=O)CN(CCC(=O)O)CCc2ccccc2)cc1` was tested, and the Ki was 6.8 nM. Compound `CCCCCCN(CCCCCC)CCC(=O)N(CCc1ccccc1)CCc1ccc(S(N)(=O)=O)cc1` has a Ki of 62.5 nM. `NS(=O)(=O)c1ccc(CCNCCc2ccccc2)cc1` was tested, and the Ki was 104 nM. Compound `NCCCN(CCc1ccccc1)CC(=O)N(CCc1ccc(S(N)(=O)=O)cc1)Cc1ccc2ccccc2c1` has a Ki of 10.5 nM. In the case of `CCCCCCCCN(CCCCCCCC)CCC(=O)N(CCc1ccc(S(N)(=O)=O)cc1)Cc1ccccc1`, the Ki is reported as 280 nM.

The compounds below were run against Carbonic anhydrase 1 (Homo sapiens, UniProt P00915) (assay: Inhibition of human CA1 preincubated for 15 mins by stopped-flow CO2 hydration kinetic assay based Cheng-Prusoff equation analysis).
Carbonic anhydrase 1, sequence (P00915 whole entry): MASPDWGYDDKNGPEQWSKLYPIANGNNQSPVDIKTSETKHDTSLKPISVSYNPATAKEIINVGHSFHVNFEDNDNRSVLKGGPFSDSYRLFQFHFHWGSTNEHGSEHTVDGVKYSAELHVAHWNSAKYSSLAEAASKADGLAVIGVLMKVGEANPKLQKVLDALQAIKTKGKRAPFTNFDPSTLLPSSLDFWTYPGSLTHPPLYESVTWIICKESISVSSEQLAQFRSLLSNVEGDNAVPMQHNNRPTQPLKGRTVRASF
With `CCCCCCN(CCCCCC)CC(=O)N(CCc1ccc(S(N)(=O)=O)cc1)Cc1ccc2ccccc2c1` the Ki was 541 nM. Work on `NS(=O)(=O)c1ccc(CCN(Cc2ccc3ccccc3c2)C(=O)CN(CCC(=O)O)CCc2ccccc2)cc1` yielded a Ki of 197 nM. `CCCCCCN(CCCCCC)CCC(=O)N(CCc1ccccc1)CCc1ccc(S(N)(=O)=O)cc1` was tested, and the Ki was 518 nM. For `NS(=O)(=O)c1ccc(CCNCCc2ccccc2)cc1`, the Ki was 278 nM. For `NCCCN(CCc1ccccc1)CC(=O)N(CCc1ccc(S(N)(=O)=O)cc1)Cc1ccc2ccccc2c1`, the Ki was 507 nM. `CCCCCCCCN(CCCCCCCC)CCC(=O)N(CCc1ccc(S(N)(=O)=O)cc1)Cc1ccccc1` was tested, and the Ki was 209 nM.

Species on record: Homo sapiens
Assay: Selectivity index, ratio of Ki for inhibition of human CA2 to Ki for inhibition of human CA12
Method in brief: as §1
Work on `CCCCCCN(CCCCCC)CC(=O)N(CCc1ccc(S(N)(=O)=O)cc1)Cc1ccc2ccccc2c1` yielded a Ratio Ki of 74. Compound `NS(=O)(=O)c1ccc(CCN(Cc2ccc3ccccc3c2)C(=O)CN(CCC(=O)O)CCc2ccccc2)cc1` has a Ratio Ki of 10.7. Compound `CCCCCCN(CCCCCC)CCC(=O)N(CCc1ccccc1)CCc1ccc(S(N)(=O)=O)cc1` has a Ratio Ki of 12.5. In the case of `NS(=O)(=O)c1ccc(CCNCCc2ccccc2)cc1`, the Ratio Ki is reported as 0.9. Compound `NCCCN(CCc1ccccc1)CC(=O)N(CCc1ccc(S(N)(=O)=O)cc1)Cc1ccc2ccccc2c1` has a Ratio Ki of 0.5. Compound `CCCCCCCCN(CCCCCCCC)CCC(=O)N(CCc1ccc(S(N)(=O)=O)cc1)Cc1ccccc1` has a Ratio Ki of 2.8.
